In ChEMBL document CHEMBL4043302, “Lead Diversification at the Nanomole Scale Using Liver Microsomes and Quantitative Nuclear Magnetic Resonance Spectroscopy: Application to Phosphodiesterase 2 Inhibitors” (J Med Chem, 2018):

Legend:
[1] = Intrinsic clearance in human hepatocytes assessed per million cells at 1 uM after 0.5 to 4 hrs by HPLC-HRMS method; type: ADME, cell-based, Hepatocyte; details: for hepatocyte CLint at 1 µM: human hepatocytes, read-out: CLH; for CLint: hepatocytes, 1 µM
Method in brief: (§1)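 Compound at 1 µM was dried from d6-DMSO and redissolved in Williams E medium. Pooled human hepatocytes were added at 680000 cells/mL. Samples were quenched in water/CH3CN (2:1) with 2% formic acid and clozapine as internal standard, then analysed by HPLC-HRMS in positive-ion full scan. k came from the slope of ln peak-area ratio versus time; CLint = k / cell concentration. Non-specific binding was not measured.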

[2] = (§2) Apparent permeability across RRCK cells after 1.5 hrs; type: ADME, cell-based, Canis lupus familiaris, MDCKII-LE; details: dog, MDCK
[3] = tested on: Liver; assay: Drug level in dog liver microsomes treated with 2-(3,4-dimethoxybenzyl)-7-((2R,3R)-2-hydroxy-6-phenylhexan-3-yl)-5-methylimidazo[1,5-f][1,2,4]triazin-4(3H)-one at 20 uM after 1 hr by UHPLC-UV-HRMS method; type: ADME, Canis lupus familiaris, microsome
Method in brief: (§3)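 Preparative incubation: substrate 20 µM with liver microsomes (2 mg/mL) of the listed species in 0.1 M potassium phosphate, pH 7.5, with MgCl2 3.3 mM and NADPH 1.3 mM. Run at 37°C in a shaking water bath and stopped with an equal volume of CH3CN. Products were fractionated by HPLC and quantified by qNMR in d6-DMSO.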

[4] = target: cGMP-dependent 3',5'-cyclic phosphodiesterase (Homo sapiens, UniProt O00408); assay: Inhibition of human PDE2A1 using 3',5'-[3H]cGMP as substrate after 30 mins by scintillation proximity assay
[5] = Metabolic stability in human hepatocytes at 1 uM after 0.5 to 4 hrs by HPLC-HRMS method; type: ADME, cell-based, Hepatocyte; method in brief: as §1
[6] = Drug level in hamster liver microsomes treated with 7-(1,3-Dimethyl-5-(4-(trifluoromethyl)phenyl)-1H-pyrazol-4-yl)-5-(methoxymethyl)-2-methylimidazol[5,1-f ][1,2,4]triazin-4-(3H)-one at 20 uM after 1 hr by UHPLC-UV-HRMS method; type: ADME, microsome; details: cricetinae; method in brief: as §3
[7] = Drug level in rabbit liver microsomes treated with 7-(1,3-Dimethyl-5-(3-methyl-4-(trifluoromethyl)phenyl)-1H-pyrazol-4-yl)-2,5-dimethylimidazo[5,1-f ][1,2,4]triazin-4(3H)-one at 20 uM after 1 hr by UHPLC-UV-HRMS method; type: ADME, Oryctolagus cuniculus, microsome
[8] = Drug level in hamster liver microsomes treated with 7-(5-(4-Methoxyphenyl)-1,3-dimethyl-1H-pyrazol-4-yl)-2,5-dimethylimidazo[5,1-f ][1,2,4]triazin-4(3H)-one at 20 uM after 1.5 hrs by UHPLC-UV-HRMS method; type: ADME, microsome; details: cricetinae; method in brief: as §3
[9] = tested on: Liver; assay: Drug level in human liver microsomes treated with 2-(3,4-dimethoxybenzyl)-7-((2S,3R)-2-hydroxy-6-phenylhexan-3-yl)-5-methylimidazo[1,5-f][1,2,4]triazin-4(3H)-one at 20 uM after 1 hr by UHPLC-UV-HRMS method; type: ADME, microsome; method in brief: as §3
[10] = Drug level in cynomolgus monkey liver microsomes treated with 7-(1,3-Dimethyl-5-(5-(trifluoromethyl)pyridine-2-yl)-1H-pyrazol-4-yl)-2,5-dimethylimidazo[5,1-f ][1,2,4]triazin-4(3H)-one at 20 uM after 1.2 hrs by UHPLC-UV-HRMS method; type: ADME, Macaca fascicularis, microsome; method in brief: as §3
[11] = tested on: MDCKII-LE; assay: as §2; type: ADME, cell-based, Canis lupus familiaris; details: dog, mdckii-le, 1.5 h
[12] = Drug level in cynomolgus monkey liver microsomes treated with 5-(Difluoromethyl)-7-(1,3-dimethyl-5-(4-(trifluoromethyl)phenyl)-1H-pyrazol-4-yl)-2-methylimidazo[5,1-f ][1,2,4]triazin-4(3H)-one at 20 uM after 1.5 hrs by UHPLC-UV-HRMS method; type: ADME, Macaca fascicularis, microsome; method in brief: as §3
[13] = tested on: Liver; assay: Drug level in mouse liver microsomes treated with 7-(5-(4-Chlorophenyl)-1,3-dimethyl-1H-pyrazol-4-yl)-2,5-dimethylimidazo[5,1-f ][1,2,4]triazin-4(3H)-one at 20 uM after 1.5 hrs by UHPLC-UV-HRMS method; type: ADME, microsome; method in brief: as §3

Sequence of cGMP-dependent 3',5'-cyclic phosphodiesterase (O00408 whole entry): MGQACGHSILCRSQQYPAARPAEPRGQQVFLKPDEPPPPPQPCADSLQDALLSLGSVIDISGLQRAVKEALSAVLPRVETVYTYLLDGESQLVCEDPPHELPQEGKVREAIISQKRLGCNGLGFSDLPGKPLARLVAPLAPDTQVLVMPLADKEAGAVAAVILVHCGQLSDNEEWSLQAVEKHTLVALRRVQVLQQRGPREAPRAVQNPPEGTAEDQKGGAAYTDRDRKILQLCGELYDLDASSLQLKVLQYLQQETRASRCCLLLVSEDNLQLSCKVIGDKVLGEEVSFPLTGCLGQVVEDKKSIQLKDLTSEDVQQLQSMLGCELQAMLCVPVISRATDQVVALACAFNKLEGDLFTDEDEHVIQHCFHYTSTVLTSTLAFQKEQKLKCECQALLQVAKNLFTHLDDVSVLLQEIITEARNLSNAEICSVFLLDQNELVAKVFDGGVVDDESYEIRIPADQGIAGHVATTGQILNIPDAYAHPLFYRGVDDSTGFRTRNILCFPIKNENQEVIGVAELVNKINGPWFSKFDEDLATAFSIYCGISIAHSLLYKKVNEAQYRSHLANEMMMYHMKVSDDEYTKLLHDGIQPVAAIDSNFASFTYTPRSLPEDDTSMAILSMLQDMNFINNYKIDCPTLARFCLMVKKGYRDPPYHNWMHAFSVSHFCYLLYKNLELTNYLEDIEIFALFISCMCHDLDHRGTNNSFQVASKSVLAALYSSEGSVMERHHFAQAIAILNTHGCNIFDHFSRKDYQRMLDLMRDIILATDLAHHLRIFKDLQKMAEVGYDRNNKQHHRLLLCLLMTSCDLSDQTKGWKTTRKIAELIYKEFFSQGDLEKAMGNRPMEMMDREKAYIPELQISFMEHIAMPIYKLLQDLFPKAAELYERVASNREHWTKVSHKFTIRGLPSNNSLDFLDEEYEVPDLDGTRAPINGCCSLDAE

hepatocyte CLint at 1 µM [1] [µL/min/1e6 cells] | Papp at 1.5 h [2] [×10⁻⁶ cm/s] | Stability [5] | Compound | also measured
– | 8.3 | Stable | Cc1nn2c(-c3c(C)nn(C)c3-c3ccc(C(F)(F)F)cc3)nc(CO)c2c(=O)[nH]1 | IC50 [4]: 0.0003 µM; Drug metabolism [6]: Metabolite_Detected
– | 13 | Stable | Cc1nn2c(-c3c(C)nn(C)c3-c3ccc(C(F)(F)F)c(C)c3)nc(CO)c2c(=O)[nH]1 | Drug metabolism [7]: Metabolite_Detected
– | < 0.5 | Stable | Cc1nn2c(-c3c(C)n[nH]c3-c3ccc(O)nc3)nc(C)c2c(=O)[nH]1 | IC50 [4]: > 2 µM; Drug metabolism [8]: Metabolite_Detected
– | < 0.5 | Stable | Cc1nn2c(-c3c(C)nn(C)c3-c3ccc(C(F)(F)F)c(CO)c3)nc(CO)c2c(=O)[nH]1 | Drug metabolism [7]: Metabolite_Detected
– | < 0.5 | Stable | COc1ccc(-c2[nH]nc(C)c2-c2nc(CO)c3c(=O)[nH]c(C)nn23)cn1 | Drug metabolism [8]: Metabolite_Detected
– | < 0.5 | Stable | Cc1nn2c(-c3c(CO)nn(C)c3-c3ccc(C(F)(F)F)cn3)nc(C)c2c(=O)[nH]1 | Drug metabolism [10]: Metabolite_Detected
– | 0.54 | Stable | Cc1nn2c(-c3c(CO)nn(C)c3-c3ccc(C(F)(F)F)cn3)nc(CO)c2c(=O)[nH]1 | Drug metabolism [10]: Metabolite_Detected
– | 0.94 | Stable | Cc1nn2c(-c3c(C)n[nH]c3-c3ccc(C(F)(F)F)cc3)nc(CO)c2c(=O)[nH]1 | Drug metabolism [6]: Metabolite_Detected
5.5 | 6.3 | – | Cc1nn2c(-c3c(CO)nn(C)c3-c3ccc(C(F)(F)F)cc3)nc(C(F)F)c2c(=O)[nH]1 | Drug metabolism [12]: Metabolite_Detected
14.7 | 1.2 | – | Cc1nn2c(-c3c(C=O)nn(C)c3-c3ccc(C(F)(F)F)cn3)nc(C)c2c(=O)[nH]1 | Drug metabolism [10]: Metabolite_Detected
3.9 | 3 | – | Cc1nn2c(-c3c(C)nn(C)c3-c3ccc(C(F)(F)F)c(CO)c3)nc(C)c2c(=O)[nH]1 | Drug metabolism [7]: Metabolite_Detected
13 | 7.9 | – | COCc1nc(-c2c(C)nn(C)c2-c2ccc(C(F)(F)F)cc2)n2c1c(=O)[nH]c(C)[n+]2[O-] | Drug metabolism [6]: Metabolite_Detected
6.4 | 10 | – | Cc1nn2c(-c3c(C)n[nH]c3-c3ccc(C(F)(F)F)cc3)nc(C(F)F)c2c(=O)[nH]1 | Drug metabolism [12]: Metabolite_Detected
– | 1 | Stable | Cc1nn2c(-c3c(CO)nn(C)c3-c3ccc(C(F)(F)F)cc3)nc(CO)c2c(=O)[nH]1 | Drug metabolism [6]: Metabolite_Detected
– | 53 | Stable | Cc1nn2c(-c3c(C(=O)O)nn(C)c3-c3ccc(C(F)(F)F)c(C)c3)nc(C)c2c(=O)[nH]1 | Drug metabolism [7]: Metabolite_Detected
1.9 | 1.1 | – | COc1ccc(-c2[nH]nc(C)c2-c2nc(C)c3c(=O)[nH]c(C)nn23)cn1 | Drug metabolism [8]: Metabolite_Detected
– | 0.55 | Stable | Cc1nn2c(-c3c(CO)nn(C)c3-c3ccc(C(F)(F)F)c(CO)c3)nc(C)c2c(=O)[nH]1 | Drug metabolism [7]: Metabolite_Detected
– | 1.7 | Stable | Cc1nn2c(-c3c(C)nn(C)c3-c3ccc(C(F)(F)F)cn3)nc(CO)c2c(=O)[nH]1 | Drug metabolism [10]: Metabolite_Detected

The remaining lines, values behind:

Compound | hepatocyte CLint at 1 µM [1] [µL/min/1e6 cells] | Papp at 1.5 h [2] [×10⁻⁶ cm/s] | Stability [5] | also measured
COc1ccc(Cc2nn3c([C@@H](CCC(=O)c4ccccc4)[C@@H](C)O)nc(C)c3c(=O)[nH]2)cc1OC | 25 | 11 | – | Drug metabolism [3]: Metabolite_Detected
Cc1nn2c(-c3c(CO)nn(C)c3-c3ccc(C(F)(F)F)c(C)c3)nc(CO)c2c(=O)[nH]1 | – | 1.7 | Stable | Drug metabolism [7]: Metabolite_Detected
COc1cc(Cc2nn3c([C@@H](CCC(O)c4ccccc4)[C@@H](C)O)nc(C)c3c(=O)[nH]2)ccc1O (some centres undefined) | 13 | 1.2 | – | Drug metabolism [3]: Metabolite_Detected
COc1ccc(Cc2nn3c([C@@H](CCC(O)c4ccccc4)[C@@H](C)O)nc(C)c3c(=O)[nH]2)cc1OC (single isomer, unassigned; diastereomer 1) | 14 | 2 | – | Drug metabolism [3]: Metabolite_Detected
COc1ccc(Cc2nn3c([C@@H](C(O)CC(O)c4ccccc4)[C@H](C)O)nc(C)c3c(=O)[nH]2)cc1OC (some centres undefined) | 4.3 | – | – | Drug metabolism [9]: Metabolite_Detected
COc1ccc(Cc2nn3c([C@@H](CCC(O)c4ccccc4)[C@H](C)O)nc(C)c3c(=O)[nH]2)cc1OC (single isomer, unassigned; diastereomer 2) | – | – | – | CLint [1]: 14 µL/min/1e6 cells; Papp [11]: 2.2 ×10⁻⁶ cm/s
Cc1nn2c(-c3c(C)nn(C)c3-c3ccc(Cl)cc3)nc(CO)c2c(=O)[nH]1 | 15 | 4.9 | – | Drug metabolism [13]: Metabolite_Detected
Cc1nc(-c2cnn3c2CN(CC2CCCC2O)CC3)c2c(=O)[nH]cnn12 (single isomer, unassigned; diastereomer 2) | – | – | – | IC50 [4]: > 2 µM; CLint [1]: 5.8 µL/min/1e6 cells
COc1ccc(Cc2nn3c([C@@H](CCC(O)c4ccccc4)[C@@H](C)O)nc(C)c3c(=O)[nH]2)cc1O (some centres undefined) | 12 | 1.1 | – | Drug metabolism [3]: Metabolite_Detected
Cc1nn2c(-c3c(CO)nn(C)c3-c3ccc(Cl)cc3)nc(C)c2c(=O)[nH]1 | 11 | 19 | – | Drug metabolism [13]: Metabolite_Detected
COc1ccc(Cc2nn3c([C@@H](CCC(=O)c4ccccc4)[C@H](C)O)nc(C)c3c(=O)[nH]2)cc1OC | 32 | – | – | Drug metabolism [9]: Metabolite_Detected
COc1ccc(Cc2nn3c([C@@H](CCC(O)c4ccccc4)[C@H](C)O)nc(C)c3c(=O)[nH]2)cc1OC (stereo in doubt) | 11 | 2.8 | – | Drug metabolism [9]: Metabolite_Detected
COc1ccc(-c2c(-c3nc(CO)c4c(=O)[nH]c(C)nn34)c(C)nn2C)cn1 | – | 0.76 | Stable | Drug metabolism [8]: Metabolite_Detected
COc1ccc(Cc2nn3c([C@@H](CCC(O)c4ccccc4)[C@H](C)O)nc(C)c3c(=O)[nH]2)cc1O (some centres undefined) | 9.6 | 1.2 | – | Drug metabolism [9]: Metabolite_Detected
COc1ccc(Cc2nn3c([C@@H](CC(O)C(O)c4ccccc4)[C@@H](C)O)nc(C)c3c(=O)[nH]2)cc1OC (some centres undefined) | 2.4 | 0.56 | – | Drug metabolism [3]: Metabolite_Detected
COc1ccc(Cc2nn3c([C@@H](CCC(O)c4ccccc4)[C@@H](C)O)nc(C)c3c(=O)[nH]2)cc1OC (stereo in doubt) | – | – | – | CLint [1]: 17 µL/min/1e6 cells; Papp [11]: 2.2 ×10⁻⁶ cm/s
